Rce1 inh: yeast Rce1p protease inhibitors, primary screen, biochemical, fluorescence, cell-free homogeneous. CAAX prenyl protease 2 (Saccharomyces cerevisiae (strain ATCC 204508 / S288c)), Q03530. yeast membranes, quenched prenylated peptide cleavage fluorescence. calls only. actives 0.27% (n = 290,000). AID 2563, 2010;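 active = fall in fluorescence gain of 50% or more versus controls, with final raw signal at or below 3038400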;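 also: plate controls were neutral control wells for no effect and wells lacking membranes for full effect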
A1 inh: caspase 3/7 activation in MEF A1-2A-BIM cells, primary screen, A1 inhibitor project, cell-based, luminescence, HTS; caspase activation, % (test concentration not listed); Caspase-Glo 3/7 luminescence, 3 h; percent of clofoctol response, vehicle zero; actives 0.066% (n = 330,000);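 active = over half of replicate activation scores above 10%, or exactly half above 10 with the replicate mean above 10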
procasp7 counter: procaspase-7 activators, primary screen, counter-screen for procaspase-3 activator project, biochemical, absorbance, HTS, human | Caspase-7 (Homo sapiens), P55210 | recombinant procaspase-7, Ac-DEVD-pNA absorbance 405 nm; D23A/D198A/D206A triple mutant, cannot self-cleave; scale: DMSO 0, 5 µM enzyme 100 | activation, % at 8.5 µM | actives 0.093% (n = 330,000);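 active = percent activation above the screen-wide mean plus 3 SD, cut at about 25% in these data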
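buffer or medium = Zinc-free HEPES/NaCl buffer, pH 7.4 | material = Procaspase-7 triple mutant (PC-7 D3A) | input = 2 µM procaspase-7 mutant as dispensed | signal = Epi-absorbance of released pNA at 405 nm, two timepoints | timing = 1 h preincubation, 2 h reaction | replicates = singlicate compound testing | evaluation = % activation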
proCasp3 act: activators of human procaspase-3 D3A mutant, primary screen, biochemical, absorbance, PC-3 D3A mutant, single concentration | Caspase-3 (Homo sapiens), P42574 | recombinant procaspase-3 D3A, Ac-DEVD-pNA absorbance 405 nm | activation, % at 8.5 µM | actives 0.11% (n = 330,000);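 active = activation above the mean of all tested compounds plus 3 SD, cut at about 21% in these data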;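 also: 0% = DMSO alone and 100% = DMSO wells spiked with extra 5 µM PC-3 D3A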
Target sequence (P42574 whole entry D9A/D28A/D175A): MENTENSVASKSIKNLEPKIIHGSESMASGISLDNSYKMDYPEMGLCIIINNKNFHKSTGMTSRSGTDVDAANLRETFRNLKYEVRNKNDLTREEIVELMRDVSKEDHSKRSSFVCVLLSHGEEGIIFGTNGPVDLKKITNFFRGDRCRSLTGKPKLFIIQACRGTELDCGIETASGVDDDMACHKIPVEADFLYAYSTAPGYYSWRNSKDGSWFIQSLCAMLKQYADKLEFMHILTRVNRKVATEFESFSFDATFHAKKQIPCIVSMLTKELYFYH
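assay system = Procaspase-3 D3A mutant | signal = absorbance at 405 nm, 0 and 120 min | times = 1 h preincubation plus 2 h reaction at 25 °C | repeats = single replicate | read-out = % activation between DMSO and enzyme-spiked controls | medium = Zinc-free HEPES saline buffer with Triton X-100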
PolyA inh: polyadenylation inhibitors in yeast reporter cells, primary screen, luminescence, S. cerevisiae | S. cerevisiae SKY197-pL101 polyadenylation reporter, beta-gal luminescence; efflux-impaired pdr1/pdr3 knockout yeast; score 100 = 6 SD above DMSO | activity score, % at 12 µM | actives 0.02% (n = 300,000) | AID 1875, 2009;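 active = lowest replicate activity score at least 50, where 100 means six control SD above control mean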;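 also: yeast exposed to compound for 9 h at 30 °C; higher score means more reporter readthrough which indicates perturbed polyadenylation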
Active calls of the source: *. Compounds with a hit are over-represented: about 0.48% of the library has one in this group of screens.

What do the screens show for `Cc1ccc(-c2cc(-c3ccccc3)cc(-c3ccccc3)[n+]2-c2ccccc2)cc1`?
Rce1 inh: active; A1 inh: -0.3; procasp7 counter: -4.2; proCasp3 act: -4.0; PolyA inh: -16.4

What do the screens show for `O=C(N/N=C1/CN2CCC1CC2)c1cc2ccccc2cc1O`?
A1 inh: -0.9; procasp7 counter: 6.1; proCasp3 act: 0.8; PolyA inh: -29.4

Results for CN(C)c1ccc(-[n+]2c(-c3ccccc3)cc(-c3ccccc3)cc2-c2ccccc2)cc1 ?
PolyA inh: -17.3

What do the screens show for `COc1ccc(CCn2c(O)c(/C=N/N3CCOCC3)c(=O)[nH]c2=O)cc1OC`?
Rce1 inh: inactive; A1 inh: -1.2; procasp7 counter: -13.5; proCasp3 act: -2.6; PolyA inh: 15.7

What do the screens show for `Cc1nc2ccc(Cl)cc2c(=O)n1-c1ccccc1Cl`?
Rce1 inh: inactive; A1 inh: -0.4; procasp7 counter: -1.1; proCasp3 act: -8.7; PolyA inh: -22.2

What do the screens show for `COCCCn1c(N)c(C(=O)NCc2ccco2)c2nc3ccccc3nc21`?
Rce1 inh: active; A1 inh: 0.3; procasp7 counter: -15.0; proCasp3 act: -13.6; PolyA inh: -5.4

How did NN=C(N)N do in these assays?
A1 inh: -0.7; procasp7 counter: 4.1; proCasp3 act: 4.4

Results for COc1ccc(C[C@H]2NC[C@H](O)[C@H]2OC(C)=O)cc1 ?
Rce1 inh: inactive; A1 inh: 7.5*; procasp7 counter: -3.8; proCasp3 act: 5.1; PolyA inh: 1.5

What do the screens show for `c1ccc(-c2cc(-c3ccccc3)[n+](-c3ccccc3)c(-c3ccccc3)c2)cc1`?
Rce1 inh: inactive; A1 inh: 2.5; procasp7 counter: -5.6; proCasp3 act: 5.3; PolyA inh: -2.9

Results for Cc1ccc(-c2cc(-c3ccc(C)cc3)[n+](-c3ccccc3)c(-c3ccc(C)cc3)c2)cc1 ?
Rce1 inh: active; A1 inh: -1.2; procasp7 counter: 2.4; proCasp3 act: -3.4; PolyA inh: 5.9

What do the screens show for `Cc1ccc(-c2nc3ccc(C)cn3c2CC(=O)N(C)C)cc1`?
Rce1 inh: active; A1 inh: 0.5; procasp7 counter: 8.4; proCasp3 act: 8.2; PolyA inh: 19.7

What do the screens show for `O=C(COc1ccc2ccc(=O)oc2c1)N1CCC(C(=O)O)(c2ccccc2)CC1`?
Rce1 inh: active; A1 inh: -0.2; procasp7 counter: -5.5; proCasp3 act: 4.2; PolyA inh: -7.1

How did Cc1nccc2c1[nH]c1ccccc12 do in these assays?
Rce1 inh: active; A1 inh: 3.4; procasp7 counter: -5.2; proCasp3 act: -5.5; PolyA inh: -15.3

How did CN1C(=O)c2ccccc2NC(=O)[C@]12O[C@@H]2c1ccccc1 do in these assays?
Rce1 inh: active; A1 inh: -1.2; procasp7 counter: 2.6; proCasp3 act: 3.5; PolyA inh: -0.2

What do the screens show for `Cc1c(C)c2ccc(OCC(=O)N3CCC(C(=O)O)(c4ccccc4)CC3)cc2oc1=O`?
A1 inh: -0.4; procasp7 counter: 9.2; proCasp3 act: 5.7; PolyA inh: 2.1

Results for CCCN(CCC)C(=O)Cc1c(-c2ccc(Cl)cc2)nc2c(Cl)cc(Cl)cn12 ?
A1 inh: 0.1; procasp7 counter: 12.5; proCasp3 act: -0.8

Results for COc1cc(/C=C/c2nc3ccccc3c(=O)n2-c2cccc(O)c2)ccc1O ?
Rce1 inh: inactive; A1 inh: -0.4; procasp7 counter: -0.9; proCasp3 act: -5.1; PolyA inh: 60.8*

How did CC(C)(C)n1cc(C(=O)c2ccccc2)cc1-c1ccccc1 do in these assays?
Rce1 inh: inactive; A1 inh: 0.2; procasp7 counter: -14.5; proCasp3 act: -1.4; PolyA inh: 4.8

Results for COc1ccc(CCNC2CCCCC2)cc1 ?
Rce1 inh: inactive; A1 inh: 0.9; procasp7 counter: 7.7; proCasp3 act: 3.0; PolyA inh: 20.1

Screening results as filed in PubChem.
